The target of data set [1] is Histamine H1 receptor (Homo sapiens) (UniProt P35367). The settings on record: at 20 µM.
In data set [2] the target is T1, Muscarinic acetylcholine receptor M4 (Homo sapiens) (UniProt P08173).
T1 sequence (whole entry): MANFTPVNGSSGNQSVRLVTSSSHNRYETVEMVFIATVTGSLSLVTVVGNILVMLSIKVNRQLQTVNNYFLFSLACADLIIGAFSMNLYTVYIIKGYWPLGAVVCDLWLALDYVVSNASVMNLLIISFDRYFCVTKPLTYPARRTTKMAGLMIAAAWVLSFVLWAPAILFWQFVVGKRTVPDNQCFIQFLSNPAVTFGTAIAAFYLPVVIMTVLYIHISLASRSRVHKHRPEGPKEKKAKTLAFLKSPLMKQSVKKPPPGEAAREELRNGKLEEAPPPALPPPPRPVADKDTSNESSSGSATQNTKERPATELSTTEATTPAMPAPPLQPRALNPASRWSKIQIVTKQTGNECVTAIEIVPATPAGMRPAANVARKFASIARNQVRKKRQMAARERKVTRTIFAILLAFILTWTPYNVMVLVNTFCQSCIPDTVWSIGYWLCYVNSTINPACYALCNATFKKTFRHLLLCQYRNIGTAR
Nature of the data set: Antagonist activity at human Gs/Gi/o-coupled CHRM4 expressed in CHOK1 cells assessed as inhibition in acetylcholine-induced beta-arrestin 2 recruitment at 20 uM incubated for 30 mins followed by acetylcholine addition and measured after 90 or 180 mins by pathhunter beta-arrestin assay relative to control. It is filed as cell-based. Summed up: (§1)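 PathHunter beta-arrestin recruitment, antagonist mode, run at DiscoverX. Cells seeded and held at 37 °C, then preincubated with test sample for 30 min at 37 °C or room temperature (1% vehicle). Agonist then added at EC80 for 90 or 180 min. IC50 comes from concentration–response runs in the same format.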
(Arrestin recruitment assays detect the binding of arrestin to an activated receptor.)

Data set [3] addresses T2, Orexin receptor type 2 (Homo sapiens, UniProt O43614).
T2 sequence (O43614 whole entry): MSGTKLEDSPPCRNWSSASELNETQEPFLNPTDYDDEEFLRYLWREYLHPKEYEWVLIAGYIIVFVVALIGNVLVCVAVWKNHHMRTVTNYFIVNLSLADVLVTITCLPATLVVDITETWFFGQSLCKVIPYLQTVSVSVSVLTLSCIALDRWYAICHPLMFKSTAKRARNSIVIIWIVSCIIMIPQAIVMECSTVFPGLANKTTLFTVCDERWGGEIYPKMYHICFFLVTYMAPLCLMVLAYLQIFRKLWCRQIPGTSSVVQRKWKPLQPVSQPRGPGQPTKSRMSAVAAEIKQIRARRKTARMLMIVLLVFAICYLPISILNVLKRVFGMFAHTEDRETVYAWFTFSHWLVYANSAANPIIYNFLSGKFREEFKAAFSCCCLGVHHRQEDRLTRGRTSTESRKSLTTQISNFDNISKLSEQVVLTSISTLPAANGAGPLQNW
Nature of the data set: Antagonist activity at human Gq-coupled HCRTR2 expressed in CHOK1 cells assessed as inhibition in Orexin A-induced beta-arrestin 2 recruitment incubated for 30 mins followed by Orexin A addition and measured after 90 or 180 mins by pathhunter beta-arrestin assay. It is filed as cell-based. Summed up: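 PathHunter beta-arrestin recruitment, antagonist mode, run at DiscoverX. Cells seeded and held at 37 °C, then preincubated with test sample for 30 min at 37 °C or room temperature (1% vehicle). Agonist then added at EC80 for 90 or 180 min. […] IC50 comes from concentration–response runs in the same format.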

The nature of data set [4]: Toxicity in C57BL/6J mouse at 60 nmol, icv measured for 2 days by conditioned place preference test. The following applies: in vivo, icv_or_intrathecal, 48 h.
Data set [5] can be described thus: Toxicity in C57BL/6J mouse assessed as induction of behavioral changes at 60 nmol, icv. The settings on record: in vivo, icv_or_intrathecal.
The target of data set [6] is Cannabinoid receptor 1 (Homo sapiens, UniProt P21554). Nature of the data set: Antagonist activity at human Gi/o-coupled CNR1 expressed in CHOK1 cells assessed as inhibition in CP55940-induced beta-arrestin 2 recruitment at 20 uM incubated for 30 mins followed by CP55940 addition and measured after 90 or 180 mins by pathhunter beta-arrestin assay relative to control. Format: cell-based. Summed up: as §1

Data set [7] has as its target C-C chemokine receptor type 8 (Homo sapiens, UniProt P51685). In words: Antagonist activity at human CCR8 expressed in CHOK1 cells assessed as inhibition in CCL1-induced beta-arrestin 2 recruitment at 20 uM incubated for 30 mins followed by CCL1 addition and measured after 90 or 180 mins by pathhunter beta-arrestin assay relative to control. Format: cell-based. In outline: as §1

Data set [8] has as its target Prostacyclin receptor (Homo sapiens, UniProt P43119). Nature of the data set: Antagonist activity at human Gs-coupled PTGIR assessed as inhibition in beraprost-induced beta-arrestin 2 recruitment at 20 uM incubated for 30 mins followed by beraprost- addition and measured after 90 or 180 mins by pathhunter beta-arrestin assay relative to control. Summed up: as §1
In data set [9] the target is C-X-C chemokine receptor type 4 (Homo sapiens) (UniProt P61073). In words: Antagonist activity at human Gi/o-coupled CXCR4 expressed in mouse C2C12 cells assessed as inhibition in CXCL12-induced beta-arrestin 2 recruitment at 20 uM incubated for 30 mins followed by CXCL12 addition and measured after 90 or 180 mins by pathhunter beta-arrestin assay relative to control. It is filed as cell-based. Summed up: as §1

The nature of data set [10]: Stability of compound in pH 4.88 HCl aqueous solution assessed as parent compound remaining at 0.026 mmol measured after 24 hrs. Format: physicochemical. The settings on record: read-out: Stability. In outline: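 Acid stability: compound held 24 h at 37 °C in acidic aqueous media at pH 2.0 or pH 4.88. Percent recovery of parent compound was measured.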
The target in data set [11] is T3, Orexin receptor type 2 (Homo sapiens) (UniProt O43614).
T3 sequence (whole entry): T2 sequence (O43614 whole entry)
Nature of the data set: Antagonist activity at human Gq-coupled HCRTR2 expressed in CHOK1 cells assessed as inhibition in Orexin A-induced beta-arrestin 2 recruitment at 20 uM incubated for 30 mins followed by Orexin A addition and measured after 90 or 180 mins by pathhunter beta-arrestin assay relative to control. Format: cell-based. In outline:
as §1

Data set [12] deals with Cannabinoid receptor 2 (Homo sapiens, UniProt P34972). In words: Antagonist activity at human Gi/o-coupled CNR2 expressed in CHOK1 cells assessed as inhibition in CP55940-induced beta-arrestin 2 recruitment at 20 uM incubated for 30 mins followed by CP55940 addition and measured after 90 or 180 mins by pathhunter beta-arrestin assay relative to control. Format: cell-based. In outline:
as §1

SMILES strings stand for the structures. pIC50: −log10 of the molar value.

Chain of C-X-C chemokine receptor type 4 (Homo sapiens) (P61073 whole entry): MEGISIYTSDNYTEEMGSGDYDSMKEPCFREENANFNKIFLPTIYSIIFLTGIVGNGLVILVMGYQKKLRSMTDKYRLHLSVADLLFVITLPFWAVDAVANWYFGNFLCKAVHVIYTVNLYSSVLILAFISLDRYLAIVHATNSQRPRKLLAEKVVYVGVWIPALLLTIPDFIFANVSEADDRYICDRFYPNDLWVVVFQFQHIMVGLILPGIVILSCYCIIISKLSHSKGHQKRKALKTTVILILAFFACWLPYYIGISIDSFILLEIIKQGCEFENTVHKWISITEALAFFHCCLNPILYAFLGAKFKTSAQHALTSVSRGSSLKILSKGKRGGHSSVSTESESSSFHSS
Chain of Histamine H1 receptor (Homo sapiens) (P35367 whole entry): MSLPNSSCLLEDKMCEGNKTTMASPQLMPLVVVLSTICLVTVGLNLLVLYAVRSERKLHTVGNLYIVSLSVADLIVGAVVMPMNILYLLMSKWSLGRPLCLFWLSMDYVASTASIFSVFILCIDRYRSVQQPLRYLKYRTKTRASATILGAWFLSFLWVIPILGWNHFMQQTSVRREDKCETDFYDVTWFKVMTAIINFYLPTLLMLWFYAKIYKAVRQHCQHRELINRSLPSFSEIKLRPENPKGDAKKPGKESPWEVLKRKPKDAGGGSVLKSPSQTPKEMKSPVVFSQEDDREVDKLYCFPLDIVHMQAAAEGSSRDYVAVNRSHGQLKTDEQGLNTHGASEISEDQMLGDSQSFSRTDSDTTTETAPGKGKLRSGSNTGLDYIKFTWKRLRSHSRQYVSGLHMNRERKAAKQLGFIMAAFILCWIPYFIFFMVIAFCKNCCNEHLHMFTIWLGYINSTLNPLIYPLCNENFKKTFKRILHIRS
Chain of C-C chemokine receptor type 8 (P51685 whole entry): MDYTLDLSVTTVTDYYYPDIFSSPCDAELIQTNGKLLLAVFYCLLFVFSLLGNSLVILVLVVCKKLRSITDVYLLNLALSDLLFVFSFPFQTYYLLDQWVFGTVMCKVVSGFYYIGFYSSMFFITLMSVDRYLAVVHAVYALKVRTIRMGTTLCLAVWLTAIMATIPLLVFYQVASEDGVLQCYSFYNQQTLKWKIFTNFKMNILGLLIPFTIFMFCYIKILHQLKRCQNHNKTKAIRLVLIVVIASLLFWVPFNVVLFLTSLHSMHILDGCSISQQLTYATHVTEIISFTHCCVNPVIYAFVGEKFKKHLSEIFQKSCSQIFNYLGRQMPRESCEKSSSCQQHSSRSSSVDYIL
Chain of Prostacyclin receptor (P43119 whole entry): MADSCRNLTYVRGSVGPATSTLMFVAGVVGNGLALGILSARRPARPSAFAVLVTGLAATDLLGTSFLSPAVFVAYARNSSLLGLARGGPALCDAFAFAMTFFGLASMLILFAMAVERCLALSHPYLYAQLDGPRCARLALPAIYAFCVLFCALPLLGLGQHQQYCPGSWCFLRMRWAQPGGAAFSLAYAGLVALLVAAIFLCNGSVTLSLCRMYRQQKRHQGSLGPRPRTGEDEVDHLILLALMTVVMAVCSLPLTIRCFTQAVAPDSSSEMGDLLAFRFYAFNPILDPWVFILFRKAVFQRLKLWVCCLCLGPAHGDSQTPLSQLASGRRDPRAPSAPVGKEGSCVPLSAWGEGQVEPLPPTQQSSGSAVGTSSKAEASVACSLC
Chain of Cannabinoid receptor 1 (P21554 whole entry): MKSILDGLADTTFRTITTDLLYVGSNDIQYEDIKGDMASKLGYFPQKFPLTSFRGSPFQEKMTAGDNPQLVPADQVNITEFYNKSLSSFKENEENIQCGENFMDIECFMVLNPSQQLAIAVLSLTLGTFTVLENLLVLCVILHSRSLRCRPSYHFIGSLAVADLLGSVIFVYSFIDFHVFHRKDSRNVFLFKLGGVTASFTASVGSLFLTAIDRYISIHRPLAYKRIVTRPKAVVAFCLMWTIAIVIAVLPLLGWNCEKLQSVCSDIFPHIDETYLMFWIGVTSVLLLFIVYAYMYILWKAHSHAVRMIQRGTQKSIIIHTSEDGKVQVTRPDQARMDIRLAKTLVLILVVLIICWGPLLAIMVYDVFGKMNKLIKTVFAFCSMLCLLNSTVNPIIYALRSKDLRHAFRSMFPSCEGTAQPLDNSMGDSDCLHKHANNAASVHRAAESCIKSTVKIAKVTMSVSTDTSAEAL
Chain of Cannabinoid receptor 2 (P34972 whole entry): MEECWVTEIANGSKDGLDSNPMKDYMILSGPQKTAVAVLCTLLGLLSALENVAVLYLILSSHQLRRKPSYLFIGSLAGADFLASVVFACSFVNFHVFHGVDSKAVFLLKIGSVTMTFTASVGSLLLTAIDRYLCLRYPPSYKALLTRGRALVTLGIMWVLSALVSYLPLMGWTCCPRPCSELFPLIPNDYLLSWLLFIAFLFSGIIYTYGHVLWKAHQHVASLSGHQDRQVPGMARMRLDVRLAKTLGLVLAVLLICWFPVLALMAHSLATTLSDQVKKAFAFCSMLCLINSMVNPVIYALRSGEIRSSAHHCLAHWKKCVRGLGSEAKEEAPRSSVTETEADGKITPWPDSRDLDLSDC

A word on the inhibition: it is the drop in the measured response relative to a control, in per cent. Broadly, the pIC50 is −log10 of the IC50, conventionally taken in molar units. For `CC[C@@]12CCCN3CCc4c([nH]c5ccccc45)[C@]31N(Cc1cn(Cc3ccccc3)nn1)C(=O)C2`, the inhibition in data set [1] was 17%; in data set [2] it was 75%; in data set [6], 48%; in data set [7], 59%; in data set [8], 75%; in [9], 34%. For the same compound, the inhibition in data set [11] was 80%; in data set [12], 60%. Besides, the pIC50 in data set [3] is 5.65. Further, the Activity entry in [4] and in data set [5] was “Non-Toxic” throughout. For the same compound, the remaining at 24 h, 0.026 mmol in data set [10] was 99.2%.

These data come from ChEMBL document CHEMBL4342456, “Preventing Morphine-Seeking Behavior through the Re-Engineering of Vincamine's Biological Activity” (J Med Chem, 2020).
